Most compounds without a hit are left out; they make up all but 1.9% or so of the library.
ASAP1 GAP inh = inhibitors of human ASAP1 ArfGAP activity, primary screen, biochemical, fluorescence polarization | Arf-GAP with SH3 domain, ANK repeat and PH domain-containing protein 1 (Homo sapiens), … | ASAP1-stimulated ARF1 GTP hydrolysis, GDP FP detection | inhibition, % at 16.5 µM | 360,000 tested, 0.19% active; in the data active = inhibition above about 25%
Target sequence (Q9ULH1 325-724 limits assumed): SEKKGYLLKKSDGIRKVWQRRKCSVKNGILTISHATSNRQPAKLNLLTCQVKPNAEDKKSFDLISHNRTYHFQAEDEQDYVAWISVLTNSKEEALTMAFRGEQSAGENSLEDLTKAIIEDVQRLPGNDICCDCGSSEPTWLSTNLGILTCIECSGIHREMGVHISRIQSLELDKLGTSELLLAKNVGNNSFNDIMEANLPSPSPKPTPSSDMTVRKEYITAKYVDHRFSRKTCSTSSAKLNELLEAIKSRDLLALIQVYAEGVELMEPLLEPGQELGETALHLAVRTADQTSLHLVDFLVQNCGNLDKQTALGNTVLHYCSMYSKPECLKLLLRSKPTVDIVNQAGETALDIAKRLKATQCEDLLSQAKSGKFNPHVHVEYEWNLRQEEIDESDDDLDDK
Rtt109 HAT inh = inhibitors of C. albicans Rtt109/Vps75 HAT, primary screen, biochemical, ThioGlo CoA-SH fluorescence, plate reader; Histone acetyltransferase RTT109 (Candida albicans (strain SC5314 / ATCC MYA-2876)), …; purified Rtt109/Vps75, 4 h; inhibition, % at 34.9 µM; 330,000 tested, 0.16% active; AID 540336, 2011;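 active = inhibition of at least 50% in every replicate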
FGF22 binding = binders of human FGF22 protein, primary screen, FGF22 synaptogenesis inhibitor project, biophysical, thermal shift, single point. Fibroblast growth factor 22 (Homo sapiens), Q9HCT0. recombinant FGF22 thermal shift, SYPRO orange fluorescence; percent of sucrose octasulfate shift, DMSO zero. activity (Tm shift, normalised), % at 9.99 µM. 340,000 tested, 1.5% active. AID 651658, 2012;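 active = mean Tm shift, scaled 0 neutral to 100 positive control, at about 1.3% or above, every replicate too, limit read from the data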
Target sequence (Q9HCT0 whole entry, looked up): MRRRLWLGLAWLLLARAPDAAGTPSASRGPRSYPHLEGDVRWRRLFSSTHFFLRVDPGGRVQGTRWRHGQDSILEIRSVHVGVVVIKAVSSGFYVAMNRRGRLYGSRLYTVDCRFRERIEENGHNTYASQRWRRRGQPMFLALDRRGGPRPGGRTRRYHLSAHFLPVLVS
Efflux pump inh = inhibitors of Candida efflux pumps in yeast, primary screen, S. cerevisiae, Nile Red, multiplex. inhibition, % at 10 µM. 330,000 tested, 0.44% active. S. cerevisiae Candida pump triplex. AID 485275, 2010;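 active = plate passing quality check with inhibition over a set limit, or well fluorescence over plate mean plus 4 SD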;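 note: Nile Red retained in pooled yeast measured as flow cytometry median fluorescence; higher means more Nile Red kept so more efflux inhibition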
ARFGAP1 inhibitor = inhibitors of rat ARFGAP1 GAP activity, primary screen, biochemical, fluorescence polarization, GDP tracer; ADP-ribosylation factor GTPase-activating protein 1 (Rattus norvegicus), Q62848; Arfgap1-stimulated ARF1 GTP hydrolysis, GDP FP detection; inhibition, % at 16.5 µM; 360,000 tested, 0.26% active; AID 651572, 2012;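 active = inhibition above a per-plate limit, mean inhibition of low control wells plus 3 SD, cut at about 25% in these data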
Target sequence (Q62848 1-136 limits assumed): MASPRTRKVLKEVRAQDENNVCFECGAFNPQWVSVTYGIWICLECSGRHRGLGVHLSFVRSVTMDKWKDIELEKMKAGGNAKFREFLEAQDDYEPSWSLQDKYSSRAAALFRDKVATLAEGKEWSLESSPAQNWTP
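System: truncated rat Arfgap1 GAP domain / Benchmarks: high control wells lacking Arfgap1, low control full reaction with DMSO / Times: compound-enzyme preincubation 20 min, reaction 120 min, detection 60 min, 25 °C / Repeats: one replicate per compound / Also added: human ARF1(Δ1-17)-GTP substrate / Measured by: Tracer-displacement fluorescence polarization with EDTA stop, 620/688 nm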
ASAP1 inh confirm = ASAP1 GAP activity inhibitors, confirmation, biochemical, fluorescence polarization, human, triplicate | shares compounds with ASAP1 GAP inh | ASAP1-stimulated Arf1 GTPase, GDP fluorescence polarization | inhibition, % at 16.5 µM | 620 tested, 37% active | AID 624431, 2012;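 active = mean inhibition over triplicates exceeds the hit threshold derived for the earlier primary screening run, cut at about 25% in these data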
Of the large screens only hits and unclear results are named; the others gave an inactive call (follow-up assays come after a bar, where shown).

CCOC(=O)c1[nH]c(C)c(C(=O)Nc2ccc(C)c(C)c2)c1C	ASAP1 GAP inh 26 | ASAP1 inh confirm inactive
CCCOc1cc2c(C#N)c(N3CCCC3)nc(N)c2c(N)n1	ASAP1 GAP inh 36 | ASAP1 inh confirm inactive
CC(C)c1ccc(C(=O)OCC(=O)c2c(N)n(C)c(=O)n(C)c2=O)cc1	none
O=C(CSc1nc2ccc(Nc3nc(N4CCOCC4)nc(N4CCOCC4)n3)cc2s1)N1CCOCC1	ASAP1 GAP inh 25.4 (no result: FGF22 binding) | ASAP1 inh confirm 45.5
O=C(N/C(=C/c1cccs1)C(=O)N1CCCC1)c1ccccc1	none
COc1cc(CC(=O)Nc2cc(S(=O)(=O)N3CCOCC3)ccc2N2CCCC2)cc(OC)c1OC	none (no result: Efflux pump inh)
CN(C(=O)CSc1nncn1C)C1CCCN(Cc2ccccc2F)C1 (stereo unspecified)	ASAP1 GAP inh 31 | ASAP1 inh confirm inactive
CC1Cc2ccccc2N1C(=O)CNCCCN(C)C (stereo unspecified)	none (no result: FGF22 binding)
COc1ccc(NC(=O)C2(C)CCN2C(=O)c2ccccc2CCc2ccccc2)cc1OC (stereo unspecified)	none (no result: Rtt109 HAT inh, Efflux pump inh)
CC(C)CC(=O)Nc1ccc(C(=O)CN2CCN(c3ccc(O)cc3)CC2)cc1	none (no result: FGF22 binding)
O=c1[nH]c(Nc2ccccc2)cc2cc(Br)ccc12	ASAP1 GAP inh 36.2 | ASAP1 inh confirm inactive
CNC(=O)COC(=O)/C=C/c1ccco1	ASAP1 GAP inh 27 | ASAP1 inh confirm inactive
CC1CN(C(=O)C(C)N2CCN(c3cccc(Cl)c3)CC2)CC(C)O1 (stereo unspecified)	none
CCOc1ccc(S(=O)(=O)N2CCOCC2)c2ccccc12	none
O=C(CN1CCOCC1)N1c2ccccc2Sc2ccc(Cl)cc21	none (no result: Rtt109 HAT inh, Efflux pump inh)
O=C(CNC(=O)c1ccccc1O)N/N=C/c1cc(Br)ccc1OC(=O)/C=C/c1ccco1	ASAP1 GAP inh 26 (no result: Rtt109 HAT inh) | ASAP1 inh confirm inactive
O=C(Nc1ccc(Cn2cccn2)cc1)c1ccc(COc2cccc(Br)c2)cc1	ASAP1 GAP inh 29 (no result: FGF22 binding) | ASAP1 inh confirm inactive
COc1ccc(-c2csc(Nc3ccc(S(=O)(=O)Nc4cc(OC)nc(OC)n4)cc3)n2)cc1	none (no result: FGF22 binding)
O=C(O)C1[C@H]2C(=O)N(Cc3cccs3)C[C@]23C=C[C@H]1O3 (stereo partly specified)	ASAP1 GAP inh 25 (no result: FGF22 binding) | ASAP1 inh confirm inactive
O=C(CNC(=O)c1ccc(F)cc1)Nc1ccccc1C(F)(F)F	ASAP1 GAP inh 25 | ASAP1 inh confirm inactive
OC[C@@H]1CN(Cc2ccc(-c3ccccc3)cc2)C[C@H](n2cnc3c(Nc4ccccc4)ncnc32)O1	ASAP1 GAP inh 26.0 (no result: Rtt109 HAT inh, Efflux pump inh) | ASAP1 inh confirm inactive
C[C@H](CO)N1C[C@H](C)[C@H](CN(C)C(=O)c2ccccn2)Oc2ncc(-c3cccc(C#N)c3)cc2C1=O	none (no result: ASAP1 GAP inh, Rtt109 HAT inh, Efflux pump inh, ARFGAP1 inhibitor)
CCCCC(=O)Nc1cccc(C(=O)N/N=C/c2ccc(OC)cc2OC)c1	ASAP1 GAP inh 26 (no result: FGF22 binding) | ASAP1 inh confirm inactive
Cn1c(C(=O)Nc2ccccc2)cc2sccc21	ASAP1 GAP inh 31 (no result: FGF22 binding) | ASAP1 inh confirm inactive
O=[N+]([O-])c1ccc(OCCOc2ccccc2/C=N/n2cnnc2)cc1	ASAP1 GAP inh 37 | ASAP1 inh confirm 46
COc1ccc(NC(=O)c2ccccn2)cc1S(=O)(=O)N1CCOCC1	none
CN(C)CCCOc1ccc(-c2ccc3nncn3c2)cn1	none (no result: Rtt109 HAT inh, Efflux pump inh)
COc1cccc(-c2nc(-c3ccccc3)[nH]c(=O)c2C#N)c1	none (no result: FGF22 binding)
CCOC(=O)c1sc(NC(=O)CNCc2ccccn2)c(C(=O)OCC)c1C	none
C[C@H](CO)N1C[C@H](C)[C@H](CN(C)C(=O)Nc2ccnc(N3CCOCC3)c2)OCc2ccccc2-c2ccccc2C1=O	none (no result: ASAP1 GAP inh, Rtt109 HAT inh, Efflux pump inh, ARFGAP1 inhibitor)
N#Cc1cn(CC(=O)NCCc2c[nH]c3ccccc23)c2ccccc12	ASAP1 GAP inh 27 (no result: FGF22 binding) | ASAP1 inh confirm inactive
CCOC(=O)c1sc(NC(=O)CNCc2cccnc2)c(C(=O)OCC)c1C	ASAP1 GAP inh 37 | ASAP1 inh confirm inactive
COc1ccc(NC(=O)c2ccc(-c3ccccc3C(F)(F)F)o2)cc1	ASAP1 GAP inh 25.9, FGF22 binding 44.2 (no result: Efflux pump inh) | ASAP1 inh confirm inactive
COc1ccc(-n2nnc3c(=O)n(CC(=O)Nc4ccc5c(c4)OCCO5)cnc32)cc1OC	ASAP1 GAP inh 108.3 | ASAP1 inh confirm 72.9
C[C@@H]1CN([C@@H](C)CO)C(=O)c2cc(NC(=O)Nc3ccc(C(F)(F)F)cc3)ccc2O[C@H]1CN(C)Cc1ccc(C(=O)O)cc1	none (no result: ASAP1 GAP inh, Rtt109 HAT inh, Efflux pump inh, ARFGAP1 inhibitor)
O=C(COc1ccc(/C=N/NC(=O)c2ccncc2)cc1)Nc1cccc([N+](=O)[O-])c1	ASAP1 GAP inh 29 | ASAP1 inh confirm inactive
COc1ccc(/C=C2\Oc3cc(OC(=O)N4CCOCC4)ccc3C2=O)cc1	ASAP1 GAP inh 33 | ASAP1 inh confirm 70
Cc1ccc(NC2=C(N3CCOCC3)C(=O)c3ccccc3C2=O)cc1	ASAP1 GAP inh 36 (no result: FGF22 binding) | ASAP1 inh confirm inactive
CC1=CC2=NC(=O)/C(=C\c3ccc(-c4ccc(Cl)cc4)o3)C(=N)N2O1	ASAP1 GAP inh 29.8 (no result: Rtt109 HAT inh, FGF22 binding, Efflux pump inh) | ASAP1 inh confirm 87.4
O=C(Nc1ccc2oc(=O)ccc2c1)c1ccc(-c2ccc(Cl)cc2)o1	ASAP1 GAP inh 48.4 (no result: FGF22 binding) | ASAP1 inh confirm 68.6
COC(=O)c1cccc(Nc2nc(-c3ccncc3)nc3ccccc23)c1	ASAP1 GAP inh 27.6 | ASAP1 inh confirm 57.1
Cc1noc2ncc(C(=O)c3cc(F)ccc3O)cc12	none (no result: FGF22 binding)
CC(C)(C)C(=O)N1CCN(c2ccnc3cc(Cl)ccc23)CC1	none
O=[N+]([O-])c1cc(C(F)(F)F)ccc1NCCc1c[nH]c2ccc(O)cc12	ASAP1 GAP inh 26 (no result: FGF22 binding) | ASAP1 inh confirm inactive
NC(=S)NN=C1c2cc(OCCN3CCOCC3)ccc2-c2ccc(OCCN3CCOCC3)cc21	ASAP1 GAP inh 25.1 | ASAP1 inh confirm inactive
N#Cc1c(N2CCCC2)nc(N)c2c(N)nc(N3CCCC3)cc12	ASAP1 GAP inh 27 (no result: FGF22 binding) | ASAP1 inh confirm inactive
COc1cccc(-c2ccc3c(c2)O[C@H](CN(C)C(=O)c2ccccc2F)[C@H](C)CN([C@H](C)CO)S3(=O)=O)c1	ASAP1 GAP inh 25.1 (no result: Rtt109 HAT inh, Efflux pump inh) | ASAP1 inh confirm inactive
O=c1c(=Nc2ccccc2O)c(=O)c2ccccc12	ASAP1 GAP inh 28 | ASAP1 inh confirm inactive
CN1CCCN(Cc2ccccc2C(F)(F)F)CC1	none (no result: FGF22 binding)
